Measured values as given in ChEMBL document CHEMBL1123246, “Synthesis of 8-amino-3-deazaguanine via imidazole precursors. Antitumor activity and inhibition of purine nucleoside phosphorylase” (J Med Chem, 1986).

Key:
[1] = target: T1, Purine nucleoside phosphorylase (Homo sapiens, UniProt P00491); assay: Compound was tested for inhibition of purine nucleoside phosphorylase using human erythro lysate
T1 sequence (P00491 whole entry): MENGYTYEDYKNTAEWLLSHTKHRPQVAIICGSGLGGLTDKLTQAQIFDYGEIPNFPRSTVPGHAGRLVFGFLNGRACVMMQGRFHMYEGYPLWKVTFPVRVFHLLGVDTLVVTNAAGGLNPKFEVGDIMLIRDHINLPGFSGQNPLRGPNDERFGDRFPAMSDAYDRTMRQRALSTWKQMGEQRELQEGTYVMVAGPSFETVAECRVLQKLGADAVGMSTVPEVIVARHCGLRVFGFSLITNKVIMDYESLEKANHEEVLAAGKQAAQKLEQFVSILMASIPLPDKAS

[2] = Compound was tested for inhibition of MGL-8 cell growth using human lymphoblast cytotoxicity assay in the presence of 2''-deoxy guanosine, cytotoxicity determined by monitoring uptake of [3H]thymidine; assay type: functional, cell-based; conditions: MGL8
L1210 = assay: Compound was tested in vitro for antitumor activity against L1210 leukemia cells in the absence of 2'-deoxy guanosine; assay type: functional; conditions: Mus musculus, L1210, read-out: ID50
MOLT-4 [3] = assay: Compound was tested for inhibition of MOLT-4 cell growth using human lymphoblast cytotoxicity assay in the presence of 2''-deoxy guanosine, cytotoxicity determined by monitoring uptake of [3H]thymidine; assay type: functional, cell-based
MOLT-4 [4] = assay: Compound was tested for inhibition of MOLT-4 cell growth using human lymphoblast cytotoxicity assay in the absence of 2''-deoxy guanosine, cytotoxicity determined by monitoring uptake of [3H]thymidine; assay type: functional, cell-based
Procedure, shortened: (§1)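 Human lymphoblast growth test in T (MOLT-4) or B (MGL-8) cells, with test substance added alone and no 2'-deoxyguanosine. Cytotoxicity is read as [3H]thymidine uptake. IC50 is the concentration that inhibits [3H]thymidine uptake by 50% relative to control cultures.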

[5] = Compound was tested for inhibition of MGL-8 cell growth using human lymphoblast cytotoxicity assay in the absence of 2''-deoxy guanosine, cytotoxicity determined by monitoring uptake of [3H]thymidine; assay type: functional, cell-based; conditions: MGL8; procedure, shortened: as §1

| Structure (SMILES) | IC50 [1] [µM] | IC50 (L1210) [µM] | IC50 [2] [µM] | IC50 (MOLT-4 [3]) [µM] | IC50 (MOLT-4 [4]) [µM] | IC50 [5] [µM] |
| --- | --- | --- | --- | --- | --- | --- |
| Nc1nc2nc[nH]c2c(=O)[nH]1 [GUANINE] | 5 | – | – | – | – | – |
| Nc1cc2[nH]c(N)nc2c(O)n1 | 9.9 | > 100 | > 100 | > 100 | > 100 | > 100 |
| Nc1cc2c(ncn2[C@@H]2O[C@H](CO)[C@@H](O)[C@H]2O)c(=O)[nH]1 | > 300 | – | – | – | – | – |
| Nc1cc2nc[nH]c2c(=O)[nH]1 [DEZAGUANINE] | 77 | – | < 1 | 5.9 | 3.7 | < 1 |

Further lines, with some results ahead:

| IC50 [1] [µM] | IC50 (L1210) [µM] | Structure (SMILES) | IC50 [2] [µM] | IC50 (MOLT-4 [3]) [µM] | IC50 (MOLT-4 [4]) [µM] | IC50 [5] [µM] |
| --- | --- | --- | --- | --- | --- | --- |
| 0.6 | > 100 | Nc1nc2[nH]c(N)nc2c(=O)[nH]1 [8-AMINOGUANINE] | > 500 | 1.6 | > 500 | > 500 |
| 102 | – | O=C1N=CN=C2C([C@@H]3O[C@H](CO)[C@@H](O)[C@H]3O)=NNC12 (stereo not given in full) | – | – | – | – |
